Screens deposited in PubChem BioAssay by several laboratories.
A selection: hits, their analogues and other compounds. The true share with any hit is near 2.4%.
STAT1 blocker – inhibitors of IFN-gamma induced STAT1 signaling; NIH 3T3 STAT1-luciferase reporter, luminescence; inhibition, % at 5.5 µM; 200,000 tested, 0.35% active; AID 920;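 active means inhibition above a set limit, the mean inhibition across all tested compounds plus 3 SD, cut at about 34% in these data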;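 further: 0% = IFN-gamma with DMSO and 100% = IFN-gamma with 300 µM nifuroxazide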
MT stabilize HCS – microtubule stabilization, imaging screen; % tubulin-high responders, % at 10 µM; AID 2205; 200,000 tested, 0.83% active; HeLa tubulin immunostaining HCS, 24 h; share of cells brighter than vehicle mean+2SD;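 active means plate Z-score above 3 for both tubulin-high and condensed-nucleus cell shares, with cell loss under 80%, at 10 µM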;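 further: anti alpha tubulin signal scored within the nucleus-defined area of each cell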
STAT3 inh-1 – reduces IL-6 driven STAT3 reporter signal; 190,000 tested, 0.89% active; inhibition, % at 5.5 µM; U3A cells, IL-6 STAT3-luciferase reporter, luminescence; host cell line lacks STAT1; AID 862;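 active means inhibition above the mean inhibition across all screened compounds plus 3 SD, cut at about 44% in these data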;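 further: 0% = DMSO only wells and 100% = 100 µM nifuroxazide control wells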
b-catenin transl – alters nuclear translocation of beta-catenin in HeLa cells | nuclear translocation activity, % at 5 µM | 190,000 tested, 0.3% active | immunofluorescence imaging | AID 1665;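 active means nuclear translocation activity above 50% at 5 µM, with a well cell count of 50 or more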;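 further: per-cell ratio of nuclear to cytoplasmic median beta-catenin stain intensity; plate controls were DMSO negative control for no effect and GSK-3 inhibitor IX positive control for full effect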
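Assay system: human HeLa cells, native beta-catenin; doses: 5 µM primary, 0.02–20 µM confirmation; incubation: compound treatment 24 h, 37°C, 5% CO2; technique: fluorescence imaging of beta-catenin antibody stain plus DAPI; measure: % activation, nuclear-to-cytoplasmic median beta-catenin signal ratio per cell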
STAT3 activator – activators of IL-6 induced STAT3 signaling; AID 871; activation (% of control), % at 5.6 µM; U3A cells, IL-6 STAT3-luciferase reporter, luminescence; 100% = signal with IL-6 EC80 alone; 190,000 tested, 0.91% active;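 active means activation above the screen-wide mean of compound activation plus 3 SD, cut at about 130% in these data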;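 further: 0% = background luminescence of wells with medium and substrate only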
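System – human U3A cells carrying STAT3-luciferase construct · Probe or stimulus – Interleukin-6, 33 ng/mL · Schedule – compound 1 h, then IL-6 6 h at 37 °C · Signal – luminescence from STAT3-driven luciferase reporter · Evaluation – percent of IL-6-only median luminescence · Benchmarks – IL-6-only high control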
STAT3 inh-2 – STAT3 inhibition, confirmation assay. 1,200 tested, 45% active. shares compounds with STAT3 inh-1. U3A cells, IL-6 STAT3 luciferase reporter, luminescence; cell line lacks STAT1. inhibition, % at 5.7 µM;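 active means inhibition above the hit cutoff computed for the primary STAT3 screen, cut at about 44% in these data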;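 further: 0% = IL-6 plus DMSO and 100% = IL-6 plus nifuroxazide control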
NFkB inh STAT3ct – counter-screen for STAT3 inhibitors: NF-kappaB inhibition; shares compounds with STAT3 inh-1; HEK293T NF-kB luciferase reporter, TNF-alpha induced; inhibition, % at 5.7 µM; 1,200 tested, 36% active;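 active means inhibition above the mean of solvent-only control wells plus 3 SD, cutoff set per campaign, cut at about 13% in these data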;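 further: 0% = TNF-alpha with DMSO and 100% = TNF-alpha with MG high control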
STAT1 inh 2 – inhibits STAT1, counter-screen to STAT3 inhibitors. shares compounds with STAT3 inh-1. NIH 3T3 STAT1-luciferase reporter, IFN-gamma induced, luminescence. inhibition, % at 5.7 µM. 1,200 tested, 27% active. AID 1317;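 active means inhibition above the mean plus 3 SD of solvent-only control wells, limit set per screening run, cut at about 16% in these data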;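 further: 0% = DMSO with IFN-gamma and 100% = nifuroxazide control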
Active calls of the source: *; . = not tested or not shown.

SMILES | STAT1 blocker | MT stabilize HCS | STAT3 inh-1 | b-catenin transl | STAT3 activator | STAT3 inh-2 | NFkB inh STAT3ct | STAT1 inh 2
CCOc1ccc(NC(=O)Nc2cccnc2)cc1 | -8.0 | 5.9 | 14.0 | 1.1 | 97.4 | . | . | .
O=C(/C=C/c1ccc([N+](=O)[O-])cc1)NCc1ccccn1 | -9.5 | 4.2 | -1.9 | . | 105.9 | . | . | .
O=C(Nc1cccc(Cl)c1)c1ccc(OC(=S)N2CCOCC2)cc1 | -33.5 | 2.1 | 57.4* | 0.5 | 54.0 | 33.2 | -27.2 | -93.3
Cc1cc(C(=O)CSc2nc3ccccc3[nH]2)c(C)n1CC1CCCO1 (stereo unspecified) | 29.4 | 1.6 | 97.0* | -1.8 | 23.3 | 62.9* | 22.3* | -57.2
Cc1ccc(S(=O)(=O)N(C)c2ccc(C(=O)N3CCN(Cc4ccc5c(c4)OCO5)CC3)cc2)cc1 | 13.3 | 1.0 | 54.0* | . | 57.7 | 45.5* | 10.1 | -0.1
O=C(c1cc(COc2ccc3ncccc3c2)on1)N1CCCCCC1 | 14.1 | 5.0 | 53.2* | 0.5 | 57.9 | 59.2* | 12.9* | 14.5
Nc1nc(Cl)cc(N2CCC(c3cc(-c4ccc(Cl)cc4)n[nH]3)CC2)n1 | 24.2 | 1.6 | 52.6* | . | 61.1 | 45.6* | -3.4 | 21.0*
CCCCCCCCn1c2c(c(=N)c3ccccc31)CCC2 | 29.9 | 5.8 | 84.8* | 4.1 | 29.2 | 87.8* | 29.9* | 31.0*
CCCCOc1ccc(C(=O)Nc2cccc(C)n2)cc1 | -13.2 | 2.5 | 48.5* | 0.5 | 63.8 | 12.6 | -17.8 | -43.4
CC(=O)c1ccc(N=Nc2ccc(N(C)C)cc2)cc1 | -19.3 | 0.9 | 52.5* | 1.3 | 56.2 | 47.4* | 22.4* | -68.7
COC(=O)c1c(C(=O)OC)c(-c2cccc(Cl)c2)n2c1CS(=O)C2 (stereo unspecified) | -3.1 | 4.0 | -1.0 | -0.8 | 102.7 | . | . | .
COc1cccc(CN(C)C(=O)c2cc(COc3ccc4ncccc4c3)on2)c1 | 34.8* | 4.5 | 74.0* | -1.4 | 38.3 | 63.9* | 18.0* | 18.8*
CCOC(=O)c1sc(=NC(=O)c2cccc(C)c2)n(C)c1C | -47.1 | 1.6 | -6.1 | 0.6 | 106.4 | . | . | .
O=C(CC12CC3CC(CC(C3)C1)C2)N1CCN(S(=O)(=O)c2cccs2)CC1 | 10.0 | 1.3 | 12.8 | -1.5 | 95.8 | . | . | .
COc1ccccc1C(=O)N/C(=C/c1ccc(Br)cc1)C(=O)N1CCCC1 | 7.9 | 2.8 | 1.8 | 6.4 | 103.5 | . | . | .
c1ccc(-c2ccccc2-c2nc(-c3cccnc3)no2)cc1 | -0.1 | 3.2 | 5.1 | -1.6 | 96.7 | . | . | .
O=C(NCC1(N2CCOCC2)CCCCC1)c1cccc(S(=O)(=O)N2CCc3ccccc3C2)c1 | -1.0 | 5.8 | 5.6 | -0.1 | 97.2 | . | . | .
CC(Oc1ccc(Cl)cc1Cl)C(=O)Nc1ccc2oc(-c3ccncc3)nc2c1 (stereo unspecified) | -7.3 | 3.0 | 49.8* | . | 60.5 | 49.9* | 0.2 | -10.4
CCCOc1ccc(/C=C/C(=O)Nc2ccc([N+](=O)[O-])cc2)cc1 | -3.4 | 1.3 | 72.0* | -0.3 | 46.3 | 36.0 | 15.3* | -11.0
Oc1c(C=Nc2ccccc2)sc2ccccc12 | -20.2 | 3.2 | 65.9* | 2.1 | 47.7 | -16.2 | -28.8 | -21.3
CCOC(=O)C1=C(Cc2ccc(C)cc2)C(=O)c2ccccc2C1=O | -0.9 | 1.3 | 59.8* | . | 49.8 | 59.9* | 12.0 | -1.8
COc1ccccc1NC(C)C(=O)Nc1ccc(C(C)=O)cc1 (stereo unspecified) | 2.0 | 3.2 | 7.1 | . | 96.3 | . | . | .
CCNC(=S)N(Cc1ccco1)Cc1cc2cc3c(cc2[nH]c1=O)OCCO3 | -7.2 | 6.4 | -9.4 | . | 108.3 | . | . | .
O=[N+]([O-])c1ccc(Sc2cccc[n+]2[O-])c2nonc12 | . | . | . | 1.3 | . | . | . | .
COc1cc(OC)nc(-n2ncc(Br)c(Br)c2=O)n1 | -160.0 | 6.9 | 14.1 | . | 88.4 | . | . | .
SMILES | STAT1 blocker | MT stabilize HCS | STAT3 inh-1 | b-catenin transl | STAT3 activator | STAT3 inh-2 | NFkB inh STAT3ct | STAT1 inh 2
CCN1CCN(C(=O)c2ccc(-c3nc4ccccc4s3)s2)CC1 | -31.7 | 2.1 | 18.8 | -3.8 | 88.3 | . | . | .
CCOC(=O)c1c(CN2CCN(C)CC2)oc2ccc(OC)cc12 | 4.9 | 4.1 | 10.7 | -0.4 | 94.7 | . | . | .
CCCCCCCc1ccc(-c2ccc(O)cc2)nc1 | -10.0 | . | 53.6* | 1.6 | 56.0 | 61.7* | -0.3 | -11.7
COCC1CCN(C(=O)c2cc(COc3ccc4ncccc4c3)on2)CC1 | 29.6 | 4.5 | 55.3* | -0.2 | 54.9 | 52.8* | 21.7* | 23.0*
Cc1nc2ccccn2c1C(=O)NC1CCCc2ccccc21 (stereo unspecified) | 21.1 | 3.8 | 53.3* | -0.7 | 58.5 | 37.4 | -0.8 | 12.0
CC1=NC(=O)C(N=Nc2cccc(C(=O)O)c2)N1c1ccccc1 (stereo unspecified) | 28.8 | 1.6 | 64.9* | -1.2 | 45.5 | 41.4 | 17.9* | -30.2
CCC(=O)N1CCCc2cc(S(=O)(=O)N3CCN(c4ccccc4F)CC3)ccc21 | 21.5 | 3.6 | 52.6* | . | 61.9 | 35.6 | 11.0 | 12.5
COc1ccc(Nc2nnc(SCc3cc(=O)n4ccsc4n3)s2)cc1 | 1.9 | 3.3 | -1.9 | 0.8 | 103.8 | . | . | .
CC(C)CN(C(=O)COC(=O)c1c(Cl)ccc(Cl)c1Cl)C1CCS(=O)(=O)C1 (stereo unspecified) | -6.0 | 2.5 | -3.0 | -2.9 | 110.9 | . | . | .
CC(=Nc1ccc(C)cc1)c1sc2ccccc2c1O | -58.9 | 2.5 | 56.1* | -1.5 | 53.7 | 9.5 | -35.2 | -153.4
O=C(CSc1nnc(-c2ccccc2)o1)Nc1ccccc1F | -19.6 | 3.2 | 45.4* | . | 68.1 | 27.2 | -26.2 | -66.1
C=C(C)CCOC(=O)C(CC(=O)O)NCc1ccco1 (stereo unspecified) | . | . | . | -1.5 | . | . | . | .
O=C(C1CCC1)N1CCc2cc(S(=O)(=O)Nc3ccc4c(c3)OCCO4)ccc21 | 22.3 | 5.6 | 65.3* | -1.0 | 49.2 | 50.4* | 7.6 | 20.6*
COC1=C(N)C(=O)c2nc(-c3nc(C(=O)O)c(C)c(-c4ccc(OC)c(OC)c4O)c3N)ccc2C1=O | 28.9 | 42.2 | 105.5* | . | 8.8 | 103.2* | 97.4* | 85.3*
CCN(CC)c1ccc(/C=C(\C#N)c2ccccn2)cc1 | 10.9 | 21.5* | 74.2* | . | 39.8 | 45.1* | 29.3* | -43.0
Cc1ccn2cc(-c3cc4ccccc4oc3=O)nc2c1 | 26.0 | 18.0 | 74.8* | 2.1 | 37.8 | 43.8* | 26.7* | -50.8
COC(=O)C1CCN(C(=O)Nc2ccccc2)CC1 | -9.8 | 2.1 | 0.3 | -0.2 | 103.8 | . | . | .
COc1ccc(N2C(=O)C(CC(=O)Nc3ccccc3)N(Cc3ccccn3)C2=S)cc1 (stereo unspecified) | -14.4 | 1.7 | 4.2 | . | 98.3 | . | . | .
CCOC(=O)Nc1cc(C)ccc1OC | 6.1 | 3.0 | 6.3 | . | 97.8 | . | . | .
COc1ccc(/C=N/NC(=S)Nc2cccc(C(=O)O)c2)cc1 | 29.1 | 4.9 | 77.7* | 4.4 | 36.0 | 52.2* | 6.5 | -5.0
